Screens: PubChem BioAssay, several laboratories
Calb FLC = C. albicans growth inhibition with fluconazole, primary screen, CaCi-2 strain, Alamar Blue fluorescence | C. albicans CaCi-2 (fluconazole-resistant clinical isolate) + fluconazole, 48 h | growth inhibition, % (test concentration not listed) | hit rate 0.57% among 300,000 | AID 1979, 2009;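 active means growth inhibition above about 58% in most replicates, limit read from the data, passing the limit was not always enough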;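 further: all wells also contain fluconazole at 8 µg/ml as a sub-toxic cotreatment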
beta cell repl = inducers of MIN6 beta-cell proliferation, primary screen, ATP luminescence, uHTS | AID 2380, 2010 | hit rate 0.29% among 330,000 | proliferation, % at 10 µM | MIN6 cells proliferation, ATPlite luminescence, 48 h; cells starved in 0.2% serum; 100% = growth in 10% serum;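 active means compounds whose signal lies at least 3.5 SD above the mean of all wells on their plate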
SR-BI HDL uptake = inhibitors of SR-BI mediated HDL lipid uptake, primary screen, ldlA[mSR-BI] cells, fluorescence, single point. ldlA[mSR-BI] CHO cells, DiI-HDL uptake fluorescence, 3 h. AID 488896, 2010. hit rate 0.96% among 320,000. inhibition, % at 12.5 µM;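 active means mean replicate inhibition of at least 70% and a set share of replicates each scoring 70 or more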
Target sequence (Q61009 whole entry, looked up): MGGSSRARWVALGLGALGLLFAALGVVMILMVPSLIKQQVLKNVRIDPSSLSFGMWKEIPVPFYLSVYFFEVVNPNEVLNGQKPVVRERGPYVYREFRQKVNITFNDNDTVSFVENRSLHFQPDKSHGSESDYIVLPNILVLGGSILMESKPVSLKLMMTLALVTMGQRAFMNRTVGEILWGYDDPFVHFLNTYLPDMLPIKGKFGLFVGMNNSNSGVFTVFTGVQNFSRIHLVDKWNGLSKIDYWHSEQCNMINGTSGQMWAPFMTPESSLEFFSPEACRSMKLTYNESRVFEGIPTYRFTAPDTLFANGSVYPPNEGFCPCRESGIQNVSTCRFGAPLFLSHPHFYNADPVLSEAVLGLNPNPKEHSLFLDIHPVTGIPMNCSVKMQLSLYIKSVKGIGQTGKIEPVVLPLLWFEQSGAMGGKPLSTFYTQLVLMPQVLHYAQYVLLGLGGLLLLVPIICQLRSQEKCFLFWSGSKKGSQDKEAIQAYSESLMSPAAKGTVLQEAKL
Insulin prom up = insulin promoter activators in MIN6 cells, imaging, high-content screening, mouse beta cells. MIN6 insulin promoter-GFP reporter; active compounds read high. z-score at 5 µM. hit rate 0.3% among 190,000;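 active means z-score above 3 at 5 µM with at least 500 cells counted in the well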
SR-BI uptake up = activators of SR-BI mediated DiI-HDL uptake, primary screen, ldlA[mSR-BI] CHO cells, DiI fluorescence | 3 h; 100 = double the neutral-control signal | activation, % at 12.5 µM | hit rate 0.096% among 320,000;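 active means mean replicate activation of at least 60% and every replicate at or above 60%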
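Material: SR-BI-overexpressing, LDLR-lacking CHO cells; schedule: compound exposure 3 h, 37 °C; reagent: DiI-labelled HDL at 10 µg/mL final; technique: bottom-read fluorescence, 550/595 nm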
HTR2A ag = mouse Htr2a agonists via beta-arrestin recruitment, primary screen, cell-based, luminescence; hit rate 0.66% among 360,000; CHO-K1 mHTR2A beta-arrestin complementation; percent of 30 µM serotonin response; 5-hydroxytryptamine receptor 2A (Mus musculus), P35363; activation, % at 7.6 µM; AID 624169, 2012;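 active means activation above a run cutoff, the mean activation of all tested compounds plus 3 SD, cut at about 14% in these data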
A number is an active result; 0 = inactive; ? = inconclusive; - = not tested or not shown. Shown are actives, neighbours in structure and some others; about 2.4% of the full set was active somewhere.

SMILES	Calb FLC	beta cell repl	SR-BI HDL uptake	Insulin prom up	SR-BI uptake up	HTR2A ag
O=C(O)c1ccc(Cl)c(S(=O)(=O)Nc2ccccc2C(=O)Nc2ccc(Cl)cc2)c1	0	0	0	-	0	0
COc1ccccc1NC(=O)c1ccc2[nH]c(C)c(C)c2c1	0	0	80.5	-	0	0
Cc1ccc2[nH]c(C)c(/C=C/c3cc[n+](C)cc3)c2c1	93.5	0	0	-	0	0
COC(=O)/C(=N\Nc1ccc(Cl)cc1)Sc1nnc(-c2ccc(OC)cc2)n1C	84.1	0	0	-	0	0
C/C(CC(=O)Nc1ccccn1)=N\NC(=O)c1ccccc1O	?	0	73	-	0	0
COC(=O)c1c(C(=O)OC)c(-c2ccc(Cl)c(Cl)c2)n2c1CCC2	111.4	0	0	0	0	0
CC(O)(c1ccc(Cl)cc1)C(c1ccccc1)c1ccccn1 (configuration not stated)	-	-	0	-	0	0
CC(=O)N1c2ccc(S(=O)(=O)N3CCCC3)cc2CC1C(=O)Nc1cc(C)cc(C)c1 (configuration not stated)	0	0	0	-	0	0
c1ccc(Nc2nc3ccccc3n3nnnc23)cc1	0	0	0	0	0	0
COc1cccc(/C=N/NC(=O)c2c(-c3ccccc3)noc2C)c1O	0	0	0	-	0	0
CCOc1ccc(CCNC(=O)c2nnn(CC(=O)Nc3ccc(OC)cc3)c2N)cc1OCC	0	0	0	-	0	0
COCC1CCN(C(=O)C2CCC(=O)N(C3CCCCCC3)C2)CC1 (configuration not stated)	0	0	0	-	0	0
CCOC(=O)c1c(NC(=O)CCN2C(=O)c3ccccc3C2=O)sc(C(=O)OC(C)C)c1C	0	0	73.1	0	0	0
CCN(CC(=O)NCc1ccc(F)cc1)C(=O)/C=C/c1ccc(S(=O)(=O)N(CC)CC)cc1	0	0	75.7	-	0	0
Cc1nn(-c2ccccc2)c(C)c1C(=O)OCC(O)=C(C#N)c1nc2ccccc2[nH]1	-	-	0	-	0	0
Cc1cccc(N2C(=S)NC3c4cc(Cl)ccc4OC2(C)C3C(=O)N(C)C)c1 (configuration not stated)	0	0	0	-	0	0
CCN(CC)c1ccc2cc(C(=O)c3cccs3)c(=O)oc2c1	-	-	-	-	-	0
CC1CCC(NC(=O)c2cc(S(=O)(=O)N3CCCCC3)ccc2N2CCOCC2)CC1 (configuration not stated)	-	0	0	-	0	0
Cc1ccc2occ(/C=N/NC(=O)c3ccccc3O)c(=O)c2c1	79	0	0	-	0	0
COc1ccc(NC(=O)CSc2n[nH]c(N)n2)c([N+](=O)[O-])c1	0	0	0	0	0	0
Cc1nc(N2CCC(C)CC2)c2c(C)c(C(=O)Nc3ccc4c(c3)OCCO4)sc2n1	0	0	0	-	0	0
CC1=CC(=O)C=C(C)C1=NOS(=O)(=O)c1ccccc1	0	-	111.6	0	0	0
c1ccc2oc(C3=NNC(=NC4CC4)SC3)cc2c1	0	0	82	0	0	0
Cc1cccc(Oc2nccc(C(F)(F)F)c2C(=O)Nc2ccc(F)cc2F)c1	0	0	0	3.6	0	0
COc1cc(C(=O)O[C@H]2C/C(C)=C/CC[C@@]3(C)O[C@@H]3[C@H](O)[C@@H]2C(C)C)cc(OC)c1OC	0	0	0	-	0	0
SMILES	Calb FLC	beta cell repl	SR-BI HDL uptake	Insulin prom up	SR-BI uptake up	HTR2A ag
Cc1cnc(NC(=O)c2cc3c(C)nn(-c4ccccc4)c3s2)s1	0	0	76	0	0	0
COc1cccc(/C=N/NC(=O)c2cc(-c3cccn3C)n[nH]2)c1O	103	0	0	-	0	0
CC(C)OCCCNC(=O)c1c(N)n(/N=C/c2ccccn2)c2nc3ccccc3nc12	0	0	0	-	84	0
CCC(C)NC(=O)c1c(N)n(/N=C/c2ccccn2)c2nc3ccccc3nc12 (configuration not stated)	0	0	0	0	0	0
COc1ccc(-c2c/c(=N\c3nc(-c4ccccc4)c(C)s3)c3ccccc3o2)cc1O	0	0	80.2	0	0	0
CC(=O)NC(C)(c1ccccc1)c1nc(-c2cc(F)cc(F)c2)cs1 (configuration not stated)	-	-	-	-	-	0
CN(C)C(=O)c1cccc(-c2cccc(-c3nc(C(=O)NCc4ccccc4)cc4c3[C@@H](CCO)N(S(=O)C(C)(C)C)C4)c2)c1 (some centres not stated)	-	-	-	-	-	0
Cc1cccc(N2CCN(C(=O)C3CCN(c4ncnc5c4nc4n5CCCCC4)CC3)CC2)c1C	0	0	73.9	-	0	0
